The target of one test is T1, Interstitial collagenase (Homo sapiens, UniProt P03956).
T1 sequence (P03956 whole entry): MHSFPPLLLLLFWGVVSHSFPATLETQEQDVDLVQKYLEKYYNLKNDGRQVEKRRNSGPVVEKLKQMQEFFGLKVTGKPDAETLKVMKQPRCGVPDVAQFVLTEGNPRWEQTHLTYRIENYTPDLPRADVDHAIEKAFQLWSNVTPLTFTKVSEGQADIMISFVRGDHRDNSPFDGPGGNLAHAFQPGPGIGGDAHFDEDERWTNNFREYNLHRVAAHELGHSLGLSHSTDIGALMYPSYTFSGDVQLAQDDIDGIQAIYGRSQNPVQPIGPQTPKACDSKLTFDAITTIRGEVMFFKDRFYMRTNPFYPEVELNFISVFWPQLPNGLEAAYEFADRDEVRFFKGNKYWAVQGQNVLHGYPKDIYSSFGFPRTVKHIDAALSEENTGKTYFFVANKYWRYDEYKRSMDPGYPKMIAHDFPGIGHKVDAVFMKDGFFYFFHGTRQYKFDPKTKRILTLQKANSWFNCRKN
Put plainly: Inhibitory activity against Matrix metalloprotease-1. Put shortly: (§1)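 Recombinant enzymes: C-terminally truncated collagenase-1, gelatinase-B and stromelysin. IC50 from nonlinear fit of rate versus inhibitor concentration to v = V0/(1+[I]/IC50). Values are the average of two or more independent determinations, SD ±20% or better.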

For test [1], the target named is Matrix metalloproteinase-9 (Homo sapiens, UniProt P14780). Put plainly: Inhibitory activity against Matrix metalloprotease-9. More on the design: species or system Komagataella pastoris. Put shortly: as §1
Test [2] in a line: Inhibitory activity against stromelysin. Put shortly: as §1

Structures are written as SMILES.

Here are results for 17 compounds from ChEMBL document CHEMBL1132120, “Identification of highly selective inhibitors of collagenase-1 from combinatorial libraries of diketopiperazines” (J Med Chem, 1999).

In general, IC50 refers to the concentration needed to halve the response being measured. Lower therefore signals inhibition by little substance.

Matrix metalloproteinase-9, sequence (P14780 whole entry): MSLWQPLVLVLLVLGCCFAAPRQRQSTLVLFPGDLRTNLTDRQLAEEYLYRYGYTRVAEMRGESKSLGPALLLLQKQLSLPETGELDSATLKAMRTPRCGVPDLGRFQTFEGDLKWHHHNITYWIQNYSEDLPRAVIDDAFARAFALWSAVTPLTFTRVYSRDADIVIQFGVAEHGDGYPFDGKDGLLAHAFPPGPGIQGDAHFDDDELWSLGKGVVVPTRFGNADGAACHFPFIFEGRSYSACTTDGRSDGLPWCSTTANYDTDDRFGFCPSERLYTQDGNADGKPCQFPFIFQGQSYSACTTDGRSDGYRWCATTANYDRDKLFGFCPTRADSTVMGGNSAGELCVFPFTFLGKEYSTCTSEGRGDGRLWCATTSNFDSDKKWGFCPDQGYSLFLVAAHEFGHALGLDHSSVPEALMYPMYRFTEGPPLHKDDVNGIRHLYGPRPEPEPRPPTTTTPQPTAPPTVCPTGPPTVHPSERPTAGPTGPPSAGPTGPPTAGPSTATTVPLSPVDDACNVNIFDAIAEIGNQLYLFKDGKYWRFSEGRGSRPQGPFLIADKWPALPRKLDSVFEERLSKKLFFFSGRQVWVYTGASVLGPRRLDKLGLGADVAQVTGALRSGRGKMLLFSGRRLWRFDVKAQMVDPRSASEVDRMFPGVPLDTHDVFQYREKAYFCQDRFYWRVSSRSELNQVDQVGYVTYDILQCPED

`CC(C)(C)NC(=O)C(Cc1ccccc1)N1C(=O)[C@H](CS)NC(=O)[C@@H]1Cc1ccc([N+](=O)[O-])cc1` (some centres undefined): the IC50 against Interstitial collagenase was determined as 37 nM; in test [1], 1200 nM.
`CCCN1C(=O)[C@H](CS)NC(=O)[C@@H]1Cc1ccc([N+](=O)[O-])cc1`: the IC50 at Interstitial collagenase was 65 nM; in test [2] it was more than 20000 nM; in test [1], 2900 nM.
The like results for `COc1ccc(CSC[C@H]2C(=O)N[C@@H](CS)C(=O)N2Cc2ccc(OC)cc2)cc1` were, in that order, 310 nM, 1100 nM and 52 nM.
For `O=C1N[C@@H](CS)C(=O)N(Cc2ccc3ccccc3n2)[C@H]1Cc1ccc([N+](=O)[O-])cc1`, the figures for the IC50 (against Interstitial collagenase; in test [2]; in test [1]) were 74 nM, more than 20000 nM and 1700 nM, respectively.
In the case of `CC(C)(C)NC(=O)C(c1ccccc1)N1C(=O)[C@H](CS)NC(=O)[C@@H]1Cc1ccc([N+](=O)[O-])cc1` (some centres undefined), the results for the IC50 (against Interstitial collagenase; in test [1]) were 25 nM and 1300 nM, respectively.
On the same counts, the results for `CCCCCCCC(C(=O)NC(C)(C)C)N1C(=O)[C@H](CS)NC(=O)[C@@H]1Cc1ccc([N+](=O)[O-])cc1` (some centres undefined) are 36 nM and 1500 nM.
On to `COc1ccc(CN2C(=O)[C@H](CS)NC(=O)[C@@H]2Cc2ccc([N+](=O)[O-])cc2)cc1`, for which the IC50 was 47 nM against Interstitial collagenase, more than 40000 nM in test [2] and 1200 nM in test [1].
For the compound `COc1ccc(CN2C(=O)[C@H](CS)NC(=O)[C@@H]2CC2CCCCC2)cc1`, the IC50 in test [2] turned out to be 3800 nM.
`COc1ccc(CN2C(=O)[C@H](CS)NC(=O)[C@@H]2Cc2ccccc2)cc1`: the IC50 at Interstitial collagenase came out at 110 nM; in test [2], 4000 nM; in test [1] it was 400 nM.
Consider `COc1ccc(C(C(=O)NC(C)(C)C)N2C(=O)[C@H](CS)NC(=O)[C@@H]2Cc2ccc([N+](=O)[O-])cc2)cc1` (some centres undefined), for which the IC50 was 21 nM against Interstitial collagenase and 1300 nM in test [1].
The like results for `CC(C)(C)NC(=O)C(C1CC1)N1C(=O)[C@H](CS)NC(=O)[C@@H]1Cc1ccc([N+](=O)[O-])cc1` (some centres undefined) were, in that order, 37 nM and 1180 nM.
Regarding `CC(C)(C)NC(=O)C(c1ccc(Oc2ccccc2)cc1)N1C(=O)[C@H](CS)NC(=O)[C@@H]1Cc1ccc([N+](=O)[O-])cc1` (some centres undefined), the IC50 is 108 nM against Interstitial collagenase and 4400 nM in test [1].
For the compound `CCCN1C(=O)[C@H](CS)NC(=O)[C@@H]1Cc1ccc(NC(C)=O)cc1`, the IC50 (against Interstitial collagenase; in test [2]; in test [1]) was more than 40000 nM throughout.
Regarding `CC(C)(C)NC(=O)C(c1ccc(-c2ccccc2)cc1)N1C(=O)[C@H](CS)NC(=O)[C@@H]1Cc1ccc([N+](=O)[O-])cc1` (some centres undefined), the IC50 against Interstitial collagenase is 102 nM; in test [1], 4300 nM.
As for `CCCCOc1ccc(C(C(=O)NC(C)(C)C)N2C(=O)[C@H](CS)NC(=O)[C@@H]2Cc2ccc([N+](=O)[O-])cc2)cc1` (some centres undefined), the IC50 amounted to 73 nM on Interstitial collagenase and 3200 nM in test [1].
In the case of `CCc1ccc(C(C(=O)NC(C)(C)C)N2C(=O)[C@H](CS)NC(=O)[C@@H]2Cc2ccc([N+](=O)[O-])cc2)cc1` (some centres undefined), the IC50 at Interstitial collagenase was 41 nM; in test [1], 2600 nM.
The like results for `CC(C)CC(C(=O)NC(C)(C)C)N1C(=O)[C@H](CS)NC(=O)[C@@H]1Cc1ccc([N+](=O)[O-])cc1` (some centres undefined) were, in that order, 24 nM and 570 nM.
